Publication PMC9290029 (ACS Medicinal Chemistry Letters, 2022)
One block for each molecule: values may come before it.

Tests used:
[1] = Pharmacokinetic assessments in rats; type: in vivo, Sprague Dawley rats; details: for AUC: male, Sprague-Dawley, rat, plasma, po; for metabolites detected in plasma (Cmax at 30 mpk): rats, oral
human NHE3 = molecular target: T1, human NHE3 (Homo sapiens, UniProt P48764); test: Cell-based human NHE3 inhibition assay; details: species not stated; data not shown
T1 sequence (P48764 26-834): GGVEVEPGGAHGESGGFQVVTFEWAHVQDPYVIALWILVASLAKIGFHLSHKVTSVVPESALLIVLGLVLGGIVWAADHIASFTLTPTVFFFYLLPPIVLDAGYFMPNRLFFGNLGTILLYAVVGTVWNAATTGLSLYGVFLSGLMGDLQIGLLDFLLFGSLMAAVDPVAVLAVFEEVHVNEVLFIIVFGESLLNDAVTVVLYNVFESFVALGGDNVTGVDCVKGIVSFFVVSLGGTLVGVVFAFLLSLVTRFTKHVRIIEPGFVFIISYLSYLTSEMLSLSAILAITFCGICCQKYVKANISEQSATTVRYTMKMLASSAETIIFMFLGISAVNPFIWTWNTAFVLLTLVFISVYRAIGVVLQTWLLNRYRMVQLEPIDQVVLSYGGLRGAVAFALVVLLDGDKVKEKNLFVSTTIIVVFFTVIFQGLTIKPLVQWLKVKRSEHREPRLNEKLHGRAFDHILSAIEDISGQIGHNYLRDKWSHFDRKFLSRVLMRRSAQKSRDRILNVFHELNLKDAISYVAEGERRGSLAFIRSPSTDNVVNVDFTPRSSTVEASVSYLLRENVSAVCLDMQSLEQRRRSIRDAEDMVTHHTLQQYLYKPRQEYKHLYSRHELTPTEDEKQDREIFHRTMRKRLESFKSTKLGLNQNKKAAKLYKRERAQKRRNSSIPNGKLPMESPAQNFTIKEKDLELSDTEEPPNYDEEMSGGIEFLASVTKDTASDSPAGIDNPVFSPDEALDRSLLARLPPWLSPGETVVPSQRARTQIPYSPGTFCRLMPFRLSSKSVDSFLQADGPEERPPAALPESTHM
Outline: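 Cell deacidification assay in transfected opossum kidney cells overexpressing human or rat NHE3. Test compounds are applied across a dose range, and inhibition of intracellular pH recovery is followed with a pH-sensitive dye. Potency is reported as pIC50 for each species.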

Sprague Dawley rats = test: Rat stool and urine content, stool form scoring; type: in vivo; details: for Increase in stool water: criterion: 10% increase from control; for Stool water dose-response: oral 0.1–3.0 mg/kg, criterion: Yes
Outline: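 Rats are dosed orally, 3 mg/kg for screening or 0.1, 0.3, 1.0 and 3.0 mg/kg for dose-response, then held in metabolic cages. Urine sodium reduction is measured at 16 h (n = 6 per group; mean ± SEM; one-way ANOVA with Dunnett's test versus vehicle). Stool form is scored 1 (normal) to 5 (watery), and fecal water is given as percent water by weight and percent of control.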

humans = details: clinical trials, cited from earlier work
[2] = tested on: dialysis patients with hyperphosphatemia; details: cited from earlier work

Structure (SMILES): CN1Cc2c(Cl)cc(Cl)cc2C(c2cccc(S(N)(=O)=O)c2)C1 (stereo not drawn) [Compound 1]
pharmacodynamic (PD) effect in PK studies ([1]; Sprague–Dawley rats): absence of a pharmacodynamic (PD) effect

AUC ([1]; 22 mg/kg): < 8 ng·h/mL
Structure (SMILES): CN1Cc2c(Cl)cc(Cl)cc2C(c2cccc(S(=O)(=O)NCCOCCOCCNC(=O)c3ccc(C(=O)NCCOCCOCCNS(=O)(=O)c4cccc(C5CN(C)Cc6c(Cl)cc(Cl)cc65)c4)cc3)c2)C1 (stereo not drawn) [Compound 20]

AUC ([1]; 23 mg/kg): < 8 ng·h/mL
Structure (SMILES): CN1Cc2c(Cl)cc(Cl)cc2C(c2ccc(S(=O)(=O)NCCOCCOCCNC(=O)c3ccc(C(=O)NCCOCCOCCNS(=O)(=O)c4ccc(C5CN(C)Cc6c(Cl)cc(Cl)cc65)cc4)cc3)cc2)C1 (stereo not drawn) [Compound 21]

AUC ([1]; 11 mg/kg): < 19 ng·h/mL
Structure (SMILES): CN1Cc2c(Cl)cc(Cl)cc2C(c2cccc(S(=O)(=O)NCCOCCOCCNC(=O)NCCOCCOCCNS(=O)(=O)c3cccc(C4CN(C)Cc5c(Cl)cc(Cl)cc54)c3)c2)C1 (stereo not drawn) [Compound 22]

AUC ([1]; 17 mg/kg): < 8 ng·h/mL
Structure (SMILES): CN1Cc2c(Cl)cc(Cl)cc2C(c2ccc(S(=O)(=O)NCCOCCOCCNC(=O)NCCOCCOCCNS(=O)(=O)c3ccc(C4CN(C)Cc5c(Cl)cc(Cl)cc54)cc3)cc2)C1 (stereo not drawn) [Compound 23]

inhibition in the cell assay (maximum reached) (human NHE3): < 100% | metabolites detected in plasma (Cmax at 30 mpk) [1]: No metabolites detected
Structure (SMILES): CN1Cc2c(Cl)cc(Cl)cc2[C@H](c2cccc(S(=O)(=O)NCCOCCOCCNC(=O)Nc3ccc(NC(=O)NCCOCCOCCNS(=O)(=O)c4cccc([C@@H]5CN(C)Cc6c(Cl)cc(Cl)cc65)c4)cc3)c2)C1 [Compound 26]
Increase in stool water (Sprague Dawley rats): Yes | Stool water dose-response (Sprague Dawley rats): Yes

metabolites detected in plasma (Cmax at 30 mpk) [1]: No metabolites detected
Structure (SMILES): CN1Cc2c(Cl)cc(Cl)cc2[C@H](c2cccc(S(=O)(=O)NCCOCCOCCNC(=O)NCCCCNC(=O)NCCOCCOCCNS(=O)(=O)c3cccc([C@@H]4CN(C)Cc5c(Cl)cc(Cl)cc54)c3)c2)C1 [Compound 28, tenapanor]
Increase in stool water (Sprague Dawley rats): Yes | Stool water dose-response (Sprague Dawley rats): Yes | stool consistency (humans; versus the placebo): softened stool consistency in a dose-dependent manner | stool frequency and weight (humans; versus the placebo): increased stool frequency and weight | plasma concentrations (humans; humans, below the quantification limit in >95% of all plasma samples): < 0.5 ng/mL | plasma samples below the quantification limit (0.5 ng/mL) (humans; humans): > 95% | serum phosphorus levels [2]: lowered serum phosphorus levels

AUC ([1]; 5.3 mg/kg): < 19 ng·h/mL
Structure (SMILES): CN1Cc2c(Cl)cc(Cl)cc2C(c2ccc(S(=O)(=O)NCCOCCOCCOCCNC(=O)NCCOCCOCCOCCNS(=O)(=O)c3ccc(C4CN(C)Cc5c(Cl)cc(Cl)cc54)cc3)cc2)C1 (stereo not drawn) [Compound 35]

AUC ([1]; 19 mg/kg): < 9 ng·h/mL
Structure (SMILES): CN1Cc2c(Cl)cc(Cl)cc2C(c2ccc(S(=O)(=O)NCCOCCOCCOCCNC(=O)c3ccc(C(=O)NCCOCCOCCOCCNS(=O)(=O)c4ccc(C5CN(C)Cc6c(Cl)cc(Cl)cc65)cc4)cc3)cc2)C1 (stereo not drawn) [Compound 37]

AUC ([1]; 1.8 mg/kg): < 75 ng·h/mL
Structure (SMILES): CN1Cc2c(Cl)cc(Cl)cc2C(c2cccc(S(=O)(=O)NCCOCCOCCOCCNC(=O)NCCOCCOCCOCCNS(=O)(=O)c3cccc(C4CN(C)Cc5c(Cl)cc(Cl)cc54)c3)c2)C1 (stereo not drawn) [Compound 38]

AUC ([1]; 28 mg/kg): < 8 ng·h/mL
Structure (SMILES): CN1Cc2c(Cl)cc(Cl)cc2C(c2cccc(S(=O)(=O)NCCOCCOCCOCCNC(=O)CCC(=O)NCCOCCOCCOCCNS(=O)(=O)c3cccc(C4CN(C)Cc5c(Cl)cc(Cl)cc54)c3)c2)C1 (stereo not drawn) [Compound 44]
